Experimental data published in ChEMBL document CHEMBL1139819, “Cyanopyridyl containing 1,4-dihydroindeno[1,2-c]pyrazoles as potent checkpoint kinase 1 inhibitors: improving oral biovailability” (Bioorg Med Chem Lett, 2007).

Columns and labels:
[1] = target: T1, Serine/threonine-protein kinase Chk1 (Homo sapiens, UniProt O14757); assay: Inhibition of recombinant CHK1
T1 sequence (O14757 whole entry): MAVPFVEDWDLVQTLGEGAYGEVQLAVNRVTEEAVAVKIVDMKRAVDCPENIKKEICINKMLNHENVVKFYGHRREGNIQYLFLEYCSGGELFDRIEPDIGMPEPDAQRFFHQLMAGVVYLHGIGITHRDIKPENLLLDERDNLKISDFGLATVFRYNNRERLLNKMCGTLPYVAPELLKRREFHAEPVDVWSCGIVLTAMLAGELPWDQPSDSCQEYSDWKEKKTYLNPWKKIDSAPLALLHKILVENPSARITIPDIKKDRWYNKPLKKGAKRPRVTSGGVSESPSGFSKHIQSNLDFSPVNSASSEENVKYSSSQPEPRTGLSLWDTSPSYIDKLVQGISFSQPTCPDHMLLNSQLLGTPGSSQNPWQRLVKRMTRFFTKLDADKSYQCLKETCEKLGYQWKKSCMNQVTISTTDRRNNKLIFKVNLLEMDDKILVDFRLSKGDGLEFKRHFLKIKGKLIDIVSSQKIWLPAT
In short: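 Substrate is 5 µM human biotinylated Cdc25c peptide. Buffer is 25 mM Hepes pH 7.4, 10 mM MgCl2, Triton X-100, 0.5 mM DTT. ATP at 5 µM plus 33P-ATP, with 2% DMSO. Run 30 min at room temperature, stopped with NaCl/EDTA, then 33P incorporation captured on a Flash Plate.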

HeLa = assay: Antiproliferative activity against HeLa cells assessed as […] by MTS assay; type: functional, cell-based; settings: Homo sapiens
In short: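 MTS proliferation assay in HeLa cells. […] For the combination, the regression baseline was set to the inhibition given by 150 nM doxorubicin alone. The combo/single EC50 ratio indexes potentiation.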

[2] = AUC in mouse at 10 mg/kg, ip; type: ADME, organism-based; design: dose 10 mg/kg, route intraperitoneal; settings: plasma
In short: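 Mice dosed intraperitoneally at 10 mg/kg. Vehicle is 2.5% EtOH, 5% Tween 80, 25% PEG400 in PBS, or for some entries 10% NMP, 20% Solutol, 70% PBS. Plasma exposure is given as AUC.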

[3] = AUC in mouse at 10 mg/kg, po; type: ADME, organism-based; design: dose 10 mg/kg, route oral; settings: plasma
In short: (§1)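 Oral dosing in mice at 10 mg/kg. Plasma exposure read as AUC and Cmax.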

[4] = Volume of distribution in mouse at 3.0 mg/kg, iv; type: ADME, organism-based; design: dose 3 mg/kg, route intravenous; settings: in vivo
[5] = Half life in mouse at 3.0 mg/kg, iv; type: ADME, organism-based; design: dose 3 mg/kg, route intravenous; settings: in vivo
Mus musculus = assay: AUC in mouse at 3.0 mg/kg, iv; type: ADME, organism-based, Plasma; design: dose 3 mg/kg, route intravenous; settings: in vivo
[6] = Cmax in mouse at 10 mg/kg, po; type: ADME, organism-based; design: dose 10 mg/kg, route oral; settings: in vivo; in short: as §1
[7] = Oral bioavailability in mouse at 10 mg/kg; type: ADME, organism-based; settings: in vivo
[8] = Dissociation constant, pKa of the compound; type: physicochemical
[9] = Antiproliferative activity against H1299 cells assessed as reduction in G2/M cell population by FACS assay; type: functional, cell-based; settings: Homo sapiens, NCI-H1299
In short: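 Cell cycle analysis by FACS in H1299 cells. EC50 is the inhibitor concentration that halves the G2/M population induced by 500 nM doxorubicin (combo). It was also measured without doxorubicin (single).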

[10] = AUC in Nu/Nu mouse at 10 mg/kg/day, po in NMP; type: ADME, organism-based; design: route oral; settings: plasma
In short: (§2)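 Oral dosing in Nu/Nu mice at 10, 25 or 50 mkd in one of two vehicles, NMP or Phosal.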

[11] = AUC in Nu/Nu mouse at 25 mg/kg/day, po in NMP; type: ADME, organism-based; design: route oral; settings: plasma; in short: as §2
[12] = AUC in Nu/Nu mouse at 50 mg/kg/day, po in NMP; type: ADME, organism-based; design: route oral; settings: plasma; in short: as §2
[13] = AUC in Nu/Nu mouse at 10 mg/kg/day, po in phosal; type: ADME, organism-based; design: route oral; settings: plasma; in short: as §2
[14] = AUC in Nu/Nu mouse at 25 mg/kg/day, po in phosal; type: ADME, organism-based; design: route oral; settings: plasma; in short: as §2
[15] = AUC in Nu/Nu mouse at 50 mg/kg/day, po in phosal; type: ADME, organism-based; design: route oral; settings: plasma; in short: as §2

| SMILES | IC50 [1] | EC50 (HeLa) | AUC [2] | pKa [8] | further results |
| --- | --- | --- | --- | --- | --- |
| COc1cc2c(cc1OCCO)-c1[nH]nc(-c3ccc(C#N)nc3)c1C2 | 2.6 nM |  |  |  |  |
| N#Cc1ccc(-c2n[nH]c3c2Cc2cc(OCCCN4CCOCC4)ccc2-3)cn1 | 6.4 nM | > 59000 nM |  |  |  |
| N#Cc1ccc(-c2n[nH]c3c2Cc2ccc(OCCCN4CCOCC4)cc2-3)cn1 | 3.2 nM | > 59000 nM | 2600 ng·h/mL |  | AUC [3]: 3000 ng·h/mL; Vd [4]: 7.6 L/kg; half-life [5]: 1.4 h; AUC (Mus musculus): 2000 ng·h/mL; Cmax [6]: 660 nM; bioavailability [7]: 44% |
| N#Cc1ccc(-c2n[nH]c3c2Cc2ccc(CCCCN4CCOCC4)cc2-3)cn1 | 1.2 nM | 9700 nM |  |  |  |
| N#Cc1ccc(-c2n[nH]c3c2Cc2cc(OCCN4CCOCC4)ccc2-3)cn1 | 6.5 nM | > 59000 nM |  |  |  |
| CC(=O)N1CCN(CCCCOc2ccc3c(c2)-c2[nH]nc(-c4ccc(C#N)nc4)c2C3)CC1 | 1.5 nM | 33000 nM | 2200 ng·h/mL | 6.9 |  |
| COc1cc2c(cc1OCc1ccccn1)Cc1c(-c3ccc(C#N)nc3)n[nH]c1-2 | 3.7 nM |  | 470 ng·h/mL |  |  |
| N#Cc1ccc(-c2n[nH]c3c2Cc2ccc(OCCOCCN4CCOCC4)cc2-3)cn1 | 1.8 nM | 29000 nM | 1700 ng·h/mL | 6.1 |  |
| COc1cc2c(cc1OCCN1CCOCC1)Cc1c(-c3ccc(C#N)nc3)n[nH]c1-2 | 3.8 nM |  |  |  |  |
| COc1cc2c(cc1OC)-c1n[nH]c(-c3ccc(-c4ccc(O)cc4)cc3)c1C2 |  | > 59000 nM |  |  | EC50 [9]: > 10000 nM |
| N#Cc1ccc(-c2n[nH]c3c2Cc2ccc(OCCCn4ccnc4)cc2-3)cn1 | 1.1 nM | > 59000 nM |  | 7.2 |  |
| COc1cc2c(cc1OCCO)Cc1c(-c3ccc(C#N)nc3)n[nH]c1-2 | 3.1 nM |  | 300 ng·h/mL |  |  |
| N#Cc1ccc(-c2n[nH]c3c2Cc2ccc(OCCCCN4CCOCC4)cc2-3)cn1 | 0.75 nM | 21000 nM | 10400 ng·h/mL |  | AUC [3]: > 3300 ng·h/mL; Vd [4]: 6.9 L/kg; half-life [5]: 1.4 h; AUC (Mus musculus): 2100 ng·h/mL; Cmax [6]: 770 nM; bioavailability [7]: > 50%; AUC [10]: 6000 ng·h/mL; AUC [11]: 12000 ng·h/mL; AUC [12]: 25000 ng·h/mL; AUC [13]: 5000 ng·h/mL; AUC [14]: 15000 ng·h/mL; AUC [15]: 32000 ng·h/mL |
| N#Cc1ccc(-c2n[nH]c3c2Cc2ccc(OCCN4CCOCC4)cc2-3)cn1 |  | > 59000 nM | 5700 ng·h/mL | 5.7 |  |
| C[C@@H]1CN(CCCOc2ccc3c(c2)-c2[nH]nc(-c4ccc(C#N)nc4)c2C3)C[C@H](C)O1 | 1 nM | > 52000 nM | 3000 ng·h/mL | 6.1 |  |
| COc1cc2c(cc1OCCc1scnc1C)-c1[nH]nc(-c3ccc(C#N)nc3)c1C2 | 1.1 nM |  |  |  |  |
| N#Cc1ccc(-c2n[nH]c3c2Cc2ccc(OCCCCCN4CCOCC4)cc2-3)cn1 | 1.4 nM | 8100 nM |  |  |  |
| Cc1ncsc1CCOc1ccc2c(c1)-c1[nH]nc(-c3ccc(C#N)nc3)c1C2 | 6.4 nM | 7600 nM |  | 3.3 |  |
| N#Cc1ccc(-c2n[nH]c3c2Cc2ccc(OCCCc4cccs4)cc2-3)cn1 | 52 nM | > 59000 nM |  | 1.6 |  |
| N#Cc1ccc(-c2n[nH]c3c2Cc2ccc(OCCCN4CCCOCC4)cc2-3)cn1 | 0.92 nM | 5400 nM |  | 9.1 | AUC [3]: 31 ng·h/mL |
| N#Cc1ccc(-c2n[nH]c3c2Cc2ccc(NCCN4CCOCC4)cc2-3)cn1 | 7 nM | > 59000 nM |  |  |  |
| N#Cc1ccc(-c2n[nH]c3c2Cc2ccc(OCCCN4CCCCC4)cc2-3)cn1 | 2.6 nM | 4000 nM |  | 9.1 |  |
| COc1cc2c(cc1OC)-c1[nH]nc(-c3ccc(C#N)nc3)c1C2 |  | > 59000 nM |  |  | EC50 [9]: > 10000 nM |
| COc1cc2c(cc1OCCN1CCOCC1)-c1[nH]nc(-c3ccc(C#N)nc3)c1C2 | 3 nM |  | 930 ng·h/mL |  |  |
| N#Cc1ccc(-c2n[nH]c3c2Cc2ccc(OCCCC4CCNCC4)cc2-3)cn1 | 1 nM | 2700 nM |  | 11 |  |
| CN1CCN(CCCOc2ccc3c(c2)-c2[nH]nc(-c4ccc(C#N)nc4)c2C3)CC1 | 1.5 nM | 6200 nM |  | 9.1 |  |
| N#Cc1ccc(-c2n[nH]c3c2Cc2ccc(NC(=O)CCN4CCOCC4)cc2-3)cn1 | 16 nM | 33000 nM |  |  |  |
| COc1cc2c(cc1OCCc1scnc1C)Cc1c(-c3ccc(C#N)nc3)n[nH]c1-2 | 2.5 nM |  |  |  |  |
